Drawing on ChEMBL document CHEMBL1154367, “Novel 4-N-substituted aryl but-3-ene-1,2-dione derivatives of piperazinyloxazolidinones as antibacterial agents” (2009), this text covers MIC and Activity for twelve molecules.

≈ marks a conversion by molar mass, not a printed value. Calls of active or inactive are those of the source. No cut-off for these calls is given here.

The subject of one experiment is Streptococcus pyogenes. Nature of the experiment: Antibacterial activity against Streptococcus pyogenes after 24 hrs by agar dilution method. It is filed as functional. In outline:
(§1)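 MIC by agar dilution with doubling dilutions in cation-adjusted Mueller Hinton agar, 50–0.019 range, incubated in air at 35 °C for 24 h. Strains pre-grown on nutrient agar at 37 °C for 24 h, then suspended in normal saline with 0.05% Tween 20 at about 1.0–2.0 × 10⁷ cells/mL, matched to 0.5 McFarland.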
In general terms: In agar dilution, organisms are placed on agar that contains the substance at set levels.

Another experiment deals with Pseudomonas aeruginosa. The experiment in a line: Antibacterial activity against Pseudomonas aeruginosa after 24 hrs by agar dilution method. It is filed as functional, organism-based. In outline: as §1
The test system of experiment [1] is Staphylococcus aureus. Nature of the experiment: Antibacterial activity against methicillin and vancomycin-resistant Staphylococcus aureus ATCC 29213 after 24 hrs by agar dilution method. It is filed as functional. The note with it: ATCC 29213, 24 h.
The next experiment deals with Bacillus cereus. Nature of the experiment: Antibacterial activity against Bacillus cereus MTCC 430 after 24 hrs by agar dilution method. The settings on record: MTCC 430, 24 h. It is filed as functional. In outline: as §1
For the next experiment, the system named is Klebsiella pneumoniae. Nature of the experiment: Antibacterial activity against Klebsiella pneumoniae after 24 hrs by agar dilution method. It is filed as functional, organism-based. In outline: as §1
A further experiment relates to Escherichia coli. Nature of the experiment: Antibacterial activity against Escherichia coli after 24 hrs by agar dilution method. The experiment is classed as functional, organism-based. The essentials: as §1
The subject of experiment [2] is Staphylococcus aureus. The experiment in a line: Antibacterial activity against floxacin and methicillin-resistant Staphylococcus aureus ATCC 25923 after 24 hrs by agar dilution method. The experiment is classed as functional. The settings on record: ATCC 25923, 24 h.
Another experiment deals with Enterococcus faecalis. Nature of the experiment: Antibacterial activity against Enterococcus faecalis MTCC 439 after 24 hrs by agar dilution method. It is filed as functional. The settings on record: MTCC 439, 24 h. The essentials:
as §1

The test system of experiment [3] is Staphylococcus aureus. Nature of the experiment: Antibacterial activity against methicillin-resistant Staphylococcus aureus ATCC 70069 after 24 hrs by agar dilution method. The settings on record: ATCC 70069, 24 h. It is filed as functional.

The MIC is the lowest concentration found to suppress growth.

With `CC(=O)NC[C@H]1CN(c2ccc(N3CCN(C(=O)C(=O)/C=C/c4ccc(C(F)(F)F)cc4)CC3)c(F)c2)C(=O)O1`, the MIC with Streptococcus pyogenes was determined as 0.19 µg/mL (≈ 0.338 µM); in the experiment on Staphylococcus aureus [1], 1.56 µg/mL (≈ 2.77 µM); in the experiment with Bacillus cereus, 1.56 µg/mL (≈ 2.77 µM); in the experiment on Staphylococcus aureus [2], 0.78 µg/mL (≈ 1.39 µM); in the experiment on Enterococcus faecalis, 0.19 µg/mL (≈ 0.338 µM); with Staphylococcus aureus [3], 0.78 µg/mL (≈ 1.39 µM). Further, the outcome in the experiment with Pseudomonas aeruginosa, with Klebsiella pneumoniae and in the experiment with Escherichia coli was inactive.
As to `CN[C@H](CC(C)C)C(=O)N[C@H]1C(=O)N[C@@H](CC(N)=O)C(=O)N[C@H]2C(=O)N[C@H]3C(=O)N[C@H](C(=O)N[C@H](C(=O)O)c4cc(O)cc(O)c4-c4cc3ccc4O)[C@H](O)c3ccc(c(Cl)c3)Oc3cc2cc(c3O[C@@H]2O[C@H](CO)[C@@H](O)[C@H](O)[C@H]2O[C@H]2C[C@](C)(N)[C@H](O)[C@H](C)O2)Oc2ccc(cc2Cl)[C@H]1O` [VANCOMYCIN], the MIC against Streptococcus pyogenes is 0.39 µg/mL (≈ 0.269 µM); against Staphylococcus aureus [1] it was 1.56 µg/mL (≈ 1.08 µM); against Bacillus cereus it was 0.19 µg/mL (≈ 0.131 µM); in the experiment with Staphylococcus aureus [2], 0.39 µg/mL (≈ 0.269 µM); with Enterococcus faecalis it was 0.78 µg/mL (≈ 0.538 µM); against Staphylococcus aureus [3], 6.25 µg/mL (≈ 4.31 µM).
For `CC(=O)NC[C@H]1CN(c2ccc(N3CCN(C(=O)C(=O)/C=C/c4ccc(C)cc4)CC3)c(F)c2)C(=O)O1`, the MIC stood at 0.09 µg/mL (≈ 0.177 µM) in the experiment with Streptococcus pyogenes; 0.39 µg/mL (≈ 0.767 µM) in the experiment with Staphylococcus aureus [1]; 0.19 µg/mL (≈ 0.374 µM) against Bacillus cereus; 0.19 µg/mL (≈ 0.374 µM) against Staphylococcus aureus [2]; 0.04 µg/mL (≈ 0.0787 µM) in the experiment with Enterococcus faecalis; 0.19 µg/mL (≈ 0.374 µM) against Staphylococcus aureus [3]. Besides, the outcome in the experiment with Pseudomonas aeruginosa, in the experiment with Klebsiella pneumoniae and in the experiment with Escherichia coli was inactive.
For the molecule `CC(=O)NC[C@H]1CN(c2ccc(N3CCN(C(=O)C(=O)/C=C/c4ccc(Cl)c(Cl)c4Cl)CC3)c(F)c2)C(=O)O1`, the minimum inhibitory concentration (MIC) in the experiment with Streptococcus pyogenes, in the experiment with Staphylococcus aureus [1], against Bacillus cereus, in the experiment with Staphylococcus aureus [2], in the experiment with Enterococcus faecalis and in the experiment with Staphylococcus aureus [3] was over 50 µg/mL throughout. Besides, the outcome in the experiment on Pseudomonas aeruginosa, with Klebsiella pneumoniae and in the experiment with Escherichia coli was inactive.
On to `CC(=O)NC[C@H]1CN(c2ccc(N3CCN(C(=O)C(=O)/C=C/c4ccccc4)CC3)c(F)c2)C(=O)O1`, for which the MIC was 0.39 µg/mL (≈ 0.789 µM) against Streptococcus pyogenes; 0.78 µg/mL (≈ 1.58 µM) against Staphylococcus aureus [1]; 0.39 µg/mL (≈ 0.789 µM) in the experiment with Bacillus cereus; 0.78 µg/mL (≈ 1.58 µM) against Staphylococcus aureus [2]; 0.78 µg/mL (≈ 1.58 µM) in the experiment with Enterococcus faecalis; 0.39 µg/mL (≈ 0.789 µM) with Staphylococcus aureus [3]. Moreover, the outcome in the experiment with Pseudomonas aeruginosa, in the experiment with Klebsiella pneumoniae and with Escherichia coli was inactive.
Regarding `CC(=O)NC[C@H]1CN(c2ccc(N3CCN(C(=O)C(=O)/C=C/c4cccs4)CC3)c(F)c2)C(=O)O1`, the MIC in the experiment with Streptococcus pyogenes is 0.39 µg/mL (≈ 0.779 µM); against Staphylococcus aureus [1], 1.56 µg/mL (≈ 3.12 µM); with Bacillus cereus it was 0.39 µg/mL (≈ 0.779 µM); with Staphylococcus aureus [2], 0.39 µg/mL (≈ 0.779 µM); in the experiment with Enterococcus faecalis it was 0.78 µg/mL (≈ 1.56 µM); against Staphylococcus aureus [3] it was 0.78 µg/mL (≈ 1.56 µM). In addition, the result in the experiment with Pseudomonas aeruginosa, in the experiment with Klebsiella pneumoniae and in the experiment with Escherichia coli was inactive.
Turning to `CC(=O)NC[C@H]1CN(c2ccc(N3CCN(C(=O)C(=O)/C=C/c4ccc(F)c(F)c4)CC3)c(F)c2)C(=O)O1`, the MIC with Streptococcus pyogenes was 0.78 µg/mL (≈ 1.47 µM); with Staphylococcus aureus [1], 3.12 µg/mL (≈ 5.88 µM); in the experiment on Bacillus cereus, 0.39 µg/mL (≈ 0.735 µM); in the experiment on Staphylococcus aureus [2], 0.78 µg/mL (≈ 1.47 µM); against Enterococcus faecalis, 0.78 µg/mL (≈ 1.47 µM); with Staphylococcus aureus [3], 1.56 µg/mL (≈ 2.94 µM). Further, the result in the experiment with Pseudomonas aeruginosa, in the experiment with Klebsiella pneumoniae and with Escherichia coli was inactive.
Take `CC(=O)NC[C@H]1CN(c2ccc(N3CCN(C(=O)C(=O)/C=C/c4ccsc4)CC3)c(F)c2)C(=O)O1`: the MIC with Streptococcus pyogenes turned out to be 0.39 µg/mL (≈ 0.779 µM); in the experiment with Staphylococcus aureus [1] it was 1.56 µg/mL (≈ 3.12 µM); in the experiment with Bacillus cereus, 0.78 µg/mL (≈ 1.56 µM); against Staphylococcus aureus [2], 0.78 µg/mL (≈ 1.56 µM); in the experiment on Enterococcus faecalis, 0.78 µg/mL (≈ 1.56 µM); in the experiment on Staphylococcus aureus [3], 0.78 µg/mL (≈ 1.56 µM). Also, the outcome in the experiment with Pseudomonas aeruginosa, in the experiment with Klebsiella pneumoniae and with Escherichia coli was inactive.
On to `CC(=O)NC[C@H]1CN(c2ccc(N3CCN(C(=O)C(=O)/C=C/c4ccc(F)cc4)CC3)c(F)c2)C(=O)O1`, for which the minimum inhibitory concentration (MIC) against Streptococcus pyogenes is 0.39 µg/mL (≈ 0.761 µM); against Staphylococcus aureus [1] it was 1.56 µg/mL (≈ 3.04 µM); against Bacillus cereus, 0.39 µg/mL (≈ 0.761 µM); against Staphylococcus aureus [2], 0.78 µg/mL (≈ 1.52 µM); against Enterococcus faecalis it was 0.78 µg/mL (≈ 1.52 µM); against Staphylococcus aureus [3] it was 0.78 µg/mL (≈ 1.52 µM). Further, the result in the experiment on Pseudomonas aeruginosa, in the experiment on Klebsiella pneumoniae and in the experiment with Escherichia coli was inactive.
Take `CC(=O)NC[C@H]1CN(c2ccc(N3CCOCC3)c(F)c2)C(=O)O1` [LINEZOLID]: the MIC in the experiment on Streptococcus pyogenes was 1.56 µg/mL (≈ 4.62 µM); against Staphylococcus aureus [1], 3.12 µg/mL (≈ 9.25 µM); with Bacillus cereus, 0.78 µg/mL (≈ 2.31 µM); with Staphylococcus aureus [2], 1.56 µg/mL (≈ 4.62 µM); against Enterococcus faecalis, 3.12 µg/mL (≈ 9.25 µM); with Staphylococcus aureus [3], 1.56 µg/mL (≈ 4.62 µM).
For the molecule `CC(=O)NC[C@H]1CN(c2ccc(N3CCN(C(=O)C(=O)/C=C/c4ccco4)CC3)c(F)c2)C(=O)O1`, the MIC in the experiment on Streptococcus pyogenes amounted to 0.78 µg/mL (≈ 1.61 µM); against Staphylococcus aureus [1], 3.12 µg/mL (≈ 6.44 µM); against Bacillus cereus it was 0.78 µg/mL (≈ 1.61 µM); with Staphylococcus aureus [2], 0.39 µg/mL (≈ 0.805 µM); against Enterococcus faecalis, 0.78 µg/mL (≈ 1.61 µM); in the experiment on Staphylococcus aureus [3], 1.56 µg/mL (≈ 3.22 µM). Also, the outcome in the experiment with Pseudomonas aeruginosa, in the experiment with Klebsiella pneumoniae and with Escherichia coli was inactive.
Regarding `CC(=O)NC[C@H]1CN(c2ccc(N3CCN(C(=O)C(=O)/C=C/c4ccc(Cl)cc4)CC3)c(F)c2)C(=O)O1`, the minimum inhibitory concentration (MIC) against Streptococcus pyogenes is 0.39 µg/mL (≈ 0.737 µM); in the experiment with Staphylococcus aureus [1], 0.78 µg/mL (≈ 1.47 µM); in the experiment with Bacillus cereus, 0.39 µg/mL (≈ 0.737 µM); with Staphylococcus aureus [2] it was 0.78 µg/mL (≈ 1.47 µM); against Enterococcus faecalis, 0.78 µg/mL (≈ 1.47 µM); against Staphylococcus aureus [3], 0.78 µg/mL (≈ 1.47 µM). The result in the experiment on Pseudomonas aeruginosa, with Klebsiella pneumoniae and in the experiment with Escherichia coli was inactive.
